Bioassay records as filed in PubChem BioAssay.
ERAP1 inh: ERAP1 (human) enzyme inhibition; recombinant ERAP1, Leu-AMC fluorescence, 60 min; inhibition, % at 10.7 µM; 340,000 tested, 0.15% active;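 active = mean replicate inhibition of at least 30%, or all replicates individually reaching that 30% level; inactive = mean below 30% and not every replicate reaching it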;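 also: 0% = neutral control wells and 100% = L-leucinethiol positive control wells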
DENV2 CPE: inhibitors of DENV2 cytopathic effect. CPE inhibition, % at 9.99 µM. 350,000 tested, 1.7% active. AID 651640. DENV2-infected cells, cytopathic effect rescue, plate reader; in the data active = CPE inhibition above about 20%, passing the limit was not always enough; inconclusive = no clear call, values can overlap the other calls; tested in BHK-21 cells;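 also: 0% = median of neutral control wells and 100% = median of positive control wells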
SIRT5 inh: blocks human SIRT5 desuccinylation of peptide; Q9NXA8; Purified SirT5, succinyl-peptide AMC, trypsin-coupled fluorescence; inhibition, % at 15 µM; 330,000 tested, 1.1% active; AID 652115; in the data active = inhibition above about 15%; inconclusive = no clear call, values can overlap the other calls
Target sequence (Q9NXA8 whole entry, looked up): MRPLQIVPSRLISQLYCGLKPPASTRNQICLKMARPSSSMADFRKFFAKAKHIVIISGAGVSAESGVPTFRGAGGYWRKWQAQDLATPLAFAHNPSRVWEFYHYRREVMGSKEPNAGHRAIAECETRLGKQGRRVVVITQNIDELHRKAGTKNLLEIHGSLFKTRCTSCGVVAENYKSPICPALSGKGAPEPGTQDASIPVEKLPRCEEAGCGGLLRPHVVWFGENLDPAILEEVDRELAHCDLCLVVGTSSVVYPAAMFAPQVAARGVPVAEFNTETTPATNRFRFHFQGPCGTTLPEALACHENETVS
PglD inh: blocks C. jejuni PglD acetyltransferase activity. 360,000 tested, 0.098% active. inhibition, % at 12.5 µM. purified PglD enzyme, DTNB colorimetric CoA detection; in the data active = inhibition above about 16%, passing the limit was not always enough; inconclusive = no clear call, values can overlap the other calls
E-sel inducer: induces E-selectin expression in human endothelial cells | HUVEC E-selectin immunofluorescence imaging; normalized: neutral wells 0, TNF-alpha wells 100 | activation, % at 7.58 µM | 260,000 tested, 0.37% active | AID 686992;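 active = mean E-selectin-positive cell signal at least 10% of the positive control, reached in at least 60% of replicates, without over 20% cell loss; inconclusive = no rule given, readout overlaps actives, possibly toxicity-flagged; inactive = the rest, including those meeting only one limit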
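Material: HUVEC primary endothelial cells; Amount: 3,000 cells per well; Dosing: single concentration; Medium: EGM-2 growth medium on 0.1% gelatin-coated wells; Read-out basis: percent E-selectin-positive cells; Signal: immunofluorescence imaging; Control set: TNF-alpha, DMSO.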
Active calls of the source: *; u = inconclusive; x = not tested or not shown. Compounds with a hit are over-represented: about 2.5% of the library has one in this group of screens.

SMILES	ERAP1 inh	DENV2 CPE	SIRT5 inh	PglD inh	E-sel inducer
COc1cc(S(=O)(=O)N2CCOCC2)ccc1NC(=O)c1cc2c(s1)CCC2	x	x	x	2	x
C/C=C/c1ccc2c(c1)[C@H]1[C@H](CCN1S(=O)(=O)c1ccccc1F)[C@H](CO)N2	x	25*	x	2	0
COc1cccc(C#Cc2ccc([C@H]3[C@H](CO)N4C(=O)CN(C(=O)c5ccccc5)C[C@@H]34)cc2)c1	6	-1	6	x	-1
O=C(COC(=O)/C=C/c1ccc(S(=O)(=O)N2CCOCC2)cc1)NCc1ccccc1	0	-7	0	x	4
CCN1CCN(C(=O)/C=C/c2ccc(OC)c(OC)c2)CC1	-4	20*	-4	-16	x
C[C@H](O)C#Cc1cnc2c(c1)C(=O)N([C@H](C)CO)C[C@H](C)[C@@H](CN(C)CC1CCCC1)O2	-11	7	21*	3	1
NC(=O)NCc1ccc(Cl)cc1	x	x	x	-2	x
Cc1ccccc1CNS(=O)(=O)c1ccc2c(c1)C(C)(C)C(=O)N2C	-3	-3	-1	x	0
CO[C@H]1CC[C@@H]2CCOc3c(C#N)cccc3C(=O)N(C)C[C@@H](OC)[C@H](C)C(=O)N(C)C[C@@H]1O2	-4	-1	1	0	0
CO[C@H]1CN(C)C(=O)c2cc(NS(=O)(=O)CC(F)(F)F)ccc2OC[C@H](C)NC[C@H]1C	-2	12	0	-2	0
COc1cc(C(=O)NNc2nc3cc4c(cc3s2)OCO4)cc(OC)c1OC	12	-5	-4	3	108*
COC(=O)N1CCN(c2ccc(C)cc2)C(C)C1 (stereo not drawn)	0	3	-5	-5	1
CC(=O)Nc1ccc2c(O)cc(S(=O)(=O)O)cc2c1	2	3	4	1	2
COc1ccccc1CNC(=O)C[C@@H]1C[C@H]2c3cc(NC(=O)Nc4ccc(C(F)(F)F)cc4)ccc3O[C@H]2[C@@H](CO)O1	2	36*	3	1	5
O=S(=O)(N[C@H]1CC[C@@H](CCn2cc(-c3cccnc3)nn2)O[C@H]1CO)c1ccccc1	-3	28*	11	-1	-1
CCC[N+](CC#Cc1ccccc1)(CCC)CC(=O)c1ccc(Cl)cc1	4	46*	x	x	x
CN(CC(=O)Nc1ccc(F)cc1)C(=O)COc1ccccc1Cc1ccccc1	-3	-2	2	0	1
O=C(O)CC1(O)C(=O)N(Cc2ccccc2)c2ccccc21 (stereo not drawn)	-2	12	2	2	-3
CCN1C[C@@H](C)[C@H](OC)CN(C)C(=O)c2cc(NC(=O)c3ccno3)ccc2OC[C@H]1C	2	20*	9	1	0
O=S(=O)(NN1CCOCC1)c1cc(Cl)cc(Cl)c1O	37*	-3	-4	4	0
CCNC(=O)C[C@H]1CC[C@H]2[C@@H](COC[C@@H](O)CN2C(=O)C2CCCC2)O1	3	107*	1	5	0
Cc1ccc(S(=O)(=O)N2CCN(CC(O)COc3ccccc3)CC2)cc1 (stereo not drawn)	7	1	-6	-1	0
COc1ccc2c3c(n(C)c2c1)[C@H](CO)N(Cc1ccccc1Cl)CC31CCN(C(=O)CC2CC2)CC1	x	31*	4	x	0
O=C(O)c1cccc(-c2ccc(/C=c3/sc4nc5ccccc5n4c3=O)o2)c1	8	-2	30*	-3	x
O=C(NNS(=O)(=O)c1ccc(F)cc1)c1cccc(O)c1	-4	6	17*	4	x
SMILES	ERAP1 inh	DENV2 CPE	SIRT5 inh	PglD inh	E-sel inducer
C[C@H]1CN([C@@H](C)CO)C(=O)c2cc(C#Cc3cccc(F)c3)cnc2O[C@@H]1CN(C)CC1CCCC1	0	15	23*	9	x
Cc1noc(C)c1NC(=O)NCC[C@@H]1CC[C@@H](NC(=O)c2ccccc2)[C@@H](CO)O1	0	-8	-1	0	0
CC(C)(C)OC(=O)C[C@@H]1C/C=C\C[C@H](CC(=O)N(CCO)Cc2ccccc2)C(=O)N[C@@H](Cc2ccccc2)COC1=O	-1	-1	-1	-4	0
C[C@H]1CN([C@@H](C)CO)S(=O)(=O)c2ccc(-c3cncnc3)cc2O[C@H]1CN(C)Cc1ccccn1	0	-5	-0.3*	0	x
CC(C)(C)OC(=O)N(Cc1ccccc1)Cc1ccccc1OCc1ccc(NC(=O)C2CCC2)cc1	-5	28*	1	2	0
O=c1c2ccccc2sn1-c1ccc(Cl)cc1Cl	81*	1	0	-1	-1
COC(=O)C[C@H]1C[C@@H]2c3cc(NC(=O)CN(C)C)ccc3O[C@@H]2[C@H](CO)O1	6	0	-6	6	1
Brc1ccc(OCc2nnc(SCC3CCCCC3)o2)cc1	-3	29*	0	-2	0
Cc1cccc(-c2ccc([C@H]3[C@H](CO)N4CCCCN(S(=O)(=O)c5cccc(C)c5)C[C@@H]34)cc2)c1	-1	-4	19*	0	-1
CCCC(=O)Nc1ccc2c(c1)nc(CN1CCN(C(=O)OCC)CC1)n2CC	2	3	-1	4	0
O=C(Nc1ccccc1)N1C[C@@H]2[C@H](c3ccccc31)[C@@H](CO)N2C(=O)c1ccccn1	5	71*	-2	3	0
COc1ccc(OC)c(C2=NOC(C(=O)Nc3c(C)n(C)n(-c4ccccc4)c3=O)C2)c1 (stereo not drawn)	2	81*	7	0	0
Cc1ccc(S(=O)(=O)N2CCN(C(=O)COC(=O)Cc3ccc(F)cc3)CC2)c(C)c1	1	0	4	-1	0
COc1ccc(S(=O)(=O)N(C)C[C@@H]2OCCCC[C@H](C)Oc3ccc(NS(=O)(=O)c4ccc(Cl)cc4)cc3C(=O)N([C@H](C)CO)C[C@H]2C)cc1	-1	-9	6	x	0
CCCNC(=O)N1[C@H](CO)[C@H](c2ccccc2)[C@@H]1CNC(=O)c1ccc(F)cc1	x	104*	x	1	0
COCC(=O)N1CC[C@H]2[C@H](CO)Nc3ccc(C#Cc4ccc(OC)cc4)cc3[C@H]21	0	29*	15*	x	1
CC(=O)c1cccc(NC(=O)CCN2C(=O)C3CC=CCC3C2=O)c1 (stereo not drawn)	2	-9	-3	x	x
COc1ccc2c3c([nH]c2c1)[C@H](CO)N(C(=O)C1CCC1)CC31CCN(Cc2nccs2)CC1	0	41*	12	x	0
